This note sets out measurements from ChEMBL document CHEMBL3102810, “Alkylamino derivatives of pyrazinamide: synthesis and antimycobacterial evaluation” (Bioorg Med Chem Lett, 2014).

The test system of data set [1] is Lichtheimia corymbifera. Briefly: Antifungal activity against Absidia corymbifera 272 after 72 to 120 hrs by microdilution broth method. It is filed as functional, organism-based. A general note: Dilution methods test growth across graded concentrations, often in twofold steps.
Data set [2] deals with Staphylococcus epidermidis. The experiment in a line: Antibacterial activity against methicillin-resistant Staphylococcus epidermidis H 5996/08 after 24 to 48 hrs by microdilution broth method. It is filed as functional, organism-based.
Data set [3] relates to Pseudomonas aeruginosa. The experiment in a line: Antibacterial activity against Pseudomonas aeruginosa CCM 1961 after 24 to 48 hrs by microdilution broth method. Type of data set: functional, organism-based. In a few lines:
(§1)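 Antibacterial screen with compound concentrations up to a highest level of 500 µM. Results expressed as MIC in µM.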

Data set [4] deals with Candida tropicalis. The experiment in a line: Antifungal activity against Candida tropicalis 156 after 72 to 120 hrs by microdilution broth method. Type of data set: functional, organism-based.
The subject of data set [5] is Aspergillus fumigatus. The experiment in a line: Antifungal activity against Aspergillus fumigatus 231 after 72 to 120 hrs by microdilution broth method. Type of data set: functional, organism-based.
The subject of data set [6] is Trichophyton mentagrophytes. Briefly: Antifungal activity against Trichophyton mentagrophytes after 72 to 120 hrs by microdilution broth method. Type of data set: functional, organism-based.
For data set [7], the system named is Pichia kudriavzevii. The experiment in a line: Antifungal activity against Candida krusei E28 after 72 to 120 hrs by microdilution broth method. Type of data set: functional, organism-based.
Data set [8] deals with Staphylococcus epidermidis. Briefly: Antibacterial activity against Staphylococcus epidermidis H 6966/08 after 48 hrs by microdilution broth method. It is filed as functional. In a few lines: as §1
The test system of data set [9] is Trichophyton mentagrophytes. Briefly: Antifungal activity against Trichophyton mentagrophytes 445 after 72 to 120 hrs by microdilution broth method. Type of data set: functional, organism-based.
The subject of data set [10] is Klebsiella pneumoniae. The experiment in a line: Antibacterial activity against Klebsiella pneumoniae D 11750/08 after 24 to 48 hrs by microdilution broth method. It is filed as functional, organism-based. In a few lines: as §1
Data set [11] concerns Candida albicans. Briefly: Antifungal activity against Candida albicans ATCC 44859 after 72 to 120 hrs by microdilution broth method. Type of data set: functional, organism-based.
For data set [12], the system named is Staphylococcus epidermidis. The experiment in a line: Antibacterial activity against Staphylococcus epidermidis H 6966/08 up to 500 uM after 24 to 48 hrs by microdilution broth method. Type of data set: functional, organism-based. In a few lines:
as §1

The test system of data set [13] is Trichosporon asahii. The experiment in a line: Antifungal activity against Trichosporon asahii 1188 after 72 to 120 hrs by microdilution broth method. It is filed as functional, organism-based.
Data set [14] has as its system Enterococcus sp. Briefly: Antibacterial activity against Enterococcus sp. J 14365/08 after 24 to 48 hrs by microdilution broth method. It is filed as functional, organism-based. In a few lines: as §1
In data set [15] the test system is Nakaseomyces glabratus. The experiment in a line: Antifungal activity against Candida glabrata 20/I after 72 to 120 hrs by microdilution broth method. Type of data set: functional, organism-based.
The test system of data set [16] is Escherichia coli. The experiment in a line: Antibacterial activity against Escherichia coli CCM 4517 after 24 to 48 hrs by microdilution broth method. It is filed as functional, organism-based. In a few lines: as §1
The subject of data set [17] is Klebsiella pneumoniae. Briefly: Antibacterial activity against ESBL positive Klebsiella pneumoniae J 14368/08 after 24 to 48 hrs by microdilution broth method. Type of data set: functional, organism-based. In a few lines: as §1
Data set [18] relates to Staphylococcus aureus. The experiment in a line: Antibacterial activity against Staphylococcus aureus CCM 4516/08 after 24 to 48 hrs by microdilution broth method. Type of data set: functional, organism-based. In a few lines:
as §1

For data set [19], the system named is Mycobacterium kansasii. Briefly: Antimycobacterial activity against pyrazinamide-resistant Mycobacterium kansasii CNCTC My 235/80 after 5 days by microplate alamar blue assay. As to conditions: CNCTC My 235/80, 120 h. Type of data set: functional. In a few lines:
(§2)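 Microplate alamar blue assay run at pH 5.6, using conditions optimized for pyrazinamide. Strains came from the Czech National Collection of Type Cultures. MIC was read in µg/mL and converted to µM using molecular weight.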

Data set [20] deals with Mycobacterium tuberculosis. Briefly: Antimycobacterial activity against Mycobacterium tuberculosis H37Rv CNCTC My 331/88 after 5 days by microplate alamar blue assay. It is filed as functional. Conditions: H37Rv CNCTC My 331/88, 120 h. In a few lines:
as §2
A general note: The colour change of resazurin is a common sign of viable cells or microbes.

Data set [21] deals with Mycobacterium avium. Briefly: Antimycobacterial activity against pyrazinamide-resistant Mycobacterium avium CNCTC My 152/73 after 5 days by microplate alamar blue assay. It is filed as functional. Conditions: CNCTC My 152/73, 120 h. In a few lines:
as §2

The test system of data set [22] is Mycobacterium avium. Briefly: Antimycobacterial activity against pyrazinamide-resistant Mycobacterium avium CNCTC My 80/72 after 5 days by microplate alamar blue assay. Type of data set: functional. As to conditions: CNCTC My 80/72, 120 h. In a few lines:
as §2

A short description of data set [23]: Lipophilicity, log K of the compound by HPLC analysis. Type of data set: physicochemical.

Converted amounts (≈) assume the structure as drawn. The source made the active and inactive calls. The rule behind the calls is not given here.

Take `CNc1cncc(C(N)=O)n1`: the outcome in data set [1], in data set [2], in [3], in [4], in data set [5] and in data set [6] was inactive. The outcome in data set [7], in data set [8], in [9], in data set [10], in [11] and in data set [12] was inactive. Moreover, the result in data set [13], in data set [14], in data set [15], in [16], in data set [17] and in data set [18] was inactive.
Regarding `NC(=O)c1cnc(NCCCc2ccccc2)cn1`, the MIC in [19] is 100 µg/mL; in [20], 98 µM; in [21] it was greater than 100 µg/mL; in [22] it was greater than 100 µg/mL. The outcome in [1], in [2], in data set [3], in data set [4], in [5] and in data set [6] was inactive. Moreover, the result in [7], in [8], in [9], in [10], in [11] and in data set [12] was inactive. In addition, the result in data set [13], in data set [14], in [15], in data set [16], in data set [17] and in data set [18] was inactive. The “log K” value in [23] is 0.1408.
Turning to `NC(=O)c1cncc(NCCc2ccccc2)n1`, the minimum inhibitory concentration (MIC) in data set [19], in [20], in data set [21] and in data set [22] was greater than 100 µg/mL in each case. The result in data set [1], in data set [2], in data set [3], in [4], in data set [5] and in data set [6] was inactive. Also, the result in [7], in data set [8], in data set [9], in [10], in data set [11] and in data set [12] was inactive. The result in data set [13], in data set [14], in data set [15], in [16], in [17] and in data set [18] was inactive. For the same compound, the “log K” value in [23] is listed as -0.0986.
As to `CCCCCCNc1cnc(C(N)=O)cn1`, the MIC in data set [19] was 100 µg/mL; in [20] it was 225 µM; in data set [21], greater than 100 µg/mL; in [22] it was greater than 100 µg/mL. The outcome in [1], in data set [2], in data set [3], in [4], in data set [5] and in data set [6] was inactive. Moreover, the outcome in [7], in data set [8], in data set [9], in data set [10], in data set [11] and in data set [12] was inactive. Also, the outcome in data set [13], in [14], in [15], in data set [16], in [17] and in data set [18] was inactive. Also, the “log K” value in data set [23] was 0.2389.
For the compound `NC(=O)c1cncc(N)n1`, the minimal inhibitory concentration (MIC) in [19], in data set [20], in data set [21] and in [22] was greater than 100 µg/mL throughout. For the same compound, the result in data set [1], in [2], in [3], in [4], in data set [5] and in data set [6] was inactive. The result in data set [7], in [8], in data set [9], in data set [10], in data set [11] and in data set [12] was inactive. Moreover, the result in data set [13], in [14], in [15], in data set [16], in data set [17] and in data set [18] was inactive. Besides, in data set [23], the “log K” value is reported as -0.7814.
For `CCCNc1cncc(C(N)=O)n1`, the minimum inhibitory concentration (MIC) in data set [19], in data set [20], in data set [21] and in data set [22] was greater than 100 µg/mL each time. The result in data set [1], in data set [2], in data set [3], in data set [4], in data set [5] and in data set [6] was inactive. Besides, the outcome in data set [7], in data set [8], in data set [9], in [10], in [11] and in data set [12] was inactive. Also, the outcome in data set [13], in data set [14], in data set [15], in data set [16], in [17] and in data set [18] was inactive. Also, in data set [23], the “log K” value is -0.4386.
In the case of `NNC(=O)c1ccncc1` [ISONIAZID], the MIC in data set [19] was found to be 11 µM; in data set [20], 3 µM; in data set [21], 6.25 µg/mL (≈ 45.6 µM); in data set [22] it was 12.5 µg/mL (≈ 91.1 µM). In addition, the “log K” value in data set [23] is listed as -0.7432.
Turning to `CCCCNc1cncc(C(N)=O)n1`, the MIC is greater than 100 µg/mL in [19], 100 µg/mL in [20], greater than 100 µg/mL in data set [21] and greater than 100 µg/mL in data set [22]. For the same compound, the outcome in data set [1], in data set [2], in data set [3], in data set [4], in data set [5] and in [6] was inactive. Also, the result in [7], in data set [8], in [9], in data set [10], in data set [11] and in data set [12] was inactive. The result in [13], in [14], in [15], in [16], in data set [17] and in data set [18] was inactive. In addition, in data set [23], the “log K” value was -0.2162.

A word on the MIC: it is the least concentration at which growth counts as inhibited.
